High-throughput results (PubChem BioAssay)
Compounds with a hit are over-represented: about 2.9% of the library has one in this group of screens.
S100A4 inh HTS – inhibitors of human S100A4 binding to myosin IIA peptide; hit rate 0.14% among 360,000; P26447; S100A4/TAMRA-MyoIIA peptide fluorescence polarization; inhibition, % at 10.7 µM; AID 652163;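 active means mean inhibition of at least 70% across replicates, with every replicate also reaching that level; inconclusive means mean inhibition reaches 70% but some replicates fall short; inactive means mean inhibition below 70%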
Target sequence (P26447 whole entry, looked up): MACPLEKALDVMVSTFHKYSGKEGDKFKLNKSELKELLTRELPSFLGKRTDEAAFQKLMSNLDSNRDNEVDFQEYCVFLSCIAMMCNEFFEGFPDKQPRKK
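Test system: S100A4 monomer protein. Medium: HEPES buffer with Ca2+, pH 7.2. Reagent: fluorescent myosin IIA peptide, 5 nM. Compound dosing: single-point compound testing. Timing: 5 min between mix addition and reading. Benchmarks: DMSO neutral and TFP positive wells.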
DENV2 CPE rescue – inhibitors of DENV2 cytopathic effect; DENV2-infected cells, cytopathic effect rescue, plate reader; CPE inhibition, % at 9.99 µM; hit rate 1.7% among 350,000; in the data active means CPE inhibition above about 20%, passing the limit was not always enough; inconclusive means no clear call, values can overlap the other calls; tested in BHK-21 cells;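 further: 0% = median of neutral control wells and 100% = median of positive control wells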
SIRT5 block – sirtuin-5 (human) deacylase inhibition | AID 652115 | hit rate 1.1% among 330,000 | Purified SirT5, succinyl-peptide AMC, trypsin-coupled fluorescence | Q9NXA8 | inhibition, % at 15 µM; in the data active means inhibition above about 15%; inconclusive means no clear call, values can overlap the other calls
Target sequence (Q9NXA8 whole entry, looked up): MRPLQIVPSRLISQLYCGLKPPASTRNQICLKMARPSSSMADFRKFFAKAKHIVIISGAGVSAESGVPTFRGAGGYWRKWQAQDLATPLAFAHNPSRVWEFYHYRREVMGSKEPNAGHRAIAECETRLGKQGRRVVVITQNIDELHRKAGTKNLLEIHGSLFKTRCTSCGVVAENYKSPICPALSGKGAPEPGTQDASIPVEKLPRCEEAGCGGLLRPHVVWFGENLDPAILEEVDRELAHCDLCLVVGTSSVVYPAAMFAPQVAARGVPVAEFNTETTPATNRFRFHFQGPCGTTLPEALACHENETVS
CAL PDZ FP-1 – blocks peptide binding to human CAL PDZ domain; Q9HD26; purified CAL PDZ, TMR-peptide fluorescence polarization, 1 h; inhibition, % at 20 µM; hit rate 0.02% among 330,000;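 active means highest replicate inhibition of at least 40%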;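 further: plate controls were DMSO neutral control wells for no effect and unlabeled competitor peptide control wells for full effect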
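Test system: tagged CAL PDZ domain / Buffer or medium: sodium phosphate/NaCl buffer pH 7.4 with TCEP, IgG, Thesit / Reagent: TMR-labelled reporter peptide T*-PRC34 bound in PDZ groove / Compound dosing: single point, 20 µM / Schedule: 1 h incubation at room temperature before polarization reading / Technique: fluorescence polarization (mP) / Benchmarks: unlabelled peptide, DMSO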
CAL PDZ FP-2 – blocks peptide binding to the human CAL PDZ domain. inhibition, % at 24.9 µM. hit rate 0.92% among 300,000. purified CAL PDZ, TMR-peptide fluorescence polarization, 1 h. Q9HD26;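 active means mean inhibition of at least 30% with at least half of replicates also reaching 30%; inconclusive means no clear call, values can overlap the other calls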;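 further: 0% = DMSO neutral control and 100% = excess unlabeled competitor peptide PRC23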
ERAP1 inh – inhibitors of human ERAP1 aminopeptidase; hit rate 0.15% among 340,000; AID 652197; recombinant ERAP1, Leu-AMC fluorescence, 60 min; inhibition, % at 10.7 µM;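 active means mean replicate inhibition of at least 30%, or all replicates individually reaching that 30% level; inactive means mean below 30% and not every replicate reaching it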;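 further: 0% = neutral control wells and 100% = L-leucinethiol positive control wells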
Active calls of the source: *; u = inconclusive; x = no result shown; ! = not active in a repeat.

SMILES | S100A4 inh HTS | DENV2 CPE rescue | SIRT5 block | CAL PDZ FP-1 | CAL PDZ FP-2 | ERAP1 inh
CCC(C)NC(=O)CCn1c(-c2ccc(F)cc2)cc(C(C)=O)c1C (centres undefined) | 3.7 | -3.4 | -3.2 | -1.9 | 0.1 | 14.6
O=C(C[C@@H]1C[C@@H]2c3cc(NC(=O)Cc4ccncc4)ccc3O[C@@H]2[C@@H](CO)O1)NCc1cccnc1 | -44.8 | -2.0 | 1.3 | x | x | -0.8
CCOC(=O)C1(CCOc2ccccc2)CCN(Cc2ccc(C)o2)CC1 | -1.5 | 2.3 | 1.8 | -0.7 | 53.2* | 2.2
COc1ccc(S(=O)(=O)Nc2ccc3c(c2)C(=O)N([C@H](C)CO)C[C@@H](C)[C@@H](CN(C)Cc2ccc(C(=O)O)cc2)OCCCC[C@@H](C)O3)cc1 | -1.7 | -8.5 | -0.4 | x | x | -3.8
COc1ccc(CC(=O)Nc2ccc(S(=O)(=O)Nc3cc(C)on3)cc2)cc1 | x | x | x | -1.2 | 48.9* | x
C[C@@H]1CN([C@H](C)CO)S(=O)(=O)c2ccc(-c3cccc(F)c3)cc2O[C@H]1CN(C)C(=O)Nc1cc(F)ccc1F | -4.4 | -3.7 | 15.8* | x | x | -0.6
COc1ccc2c3c([nH]c2c1)[C@H](CO)N(C(=O)CN(C)C)CC31CCN(Cc2ccccc2)CC1 | x | 17.8 | x | x | x | x
O=C(C[C@H]1CC[C@H](NS(=O)(=O)c2ccccc2)[C@H](CO)O1)NCc1ccccc1F | -1.0 | x | -0.3 | x | x | -3.5
C[C@H](CO)N1C[C@H](C)[C@H](CN(C)C(=O)Nc2cccc3ccccc23)Oc2ccc(N(C)C)cc2CC1=O | 11.8 | 7.7 | -2.1 | x | x | 3.2
COc1cccc(-c2ccc3c(c2)[C@H]2[C@H](CCN2C(=O)c2ccc4c(c2)OCO4)[C@H](CO)N3C)c1 | 98.0* | -27.6 | 3.5 | x | x | 0.3
CSc1ccc(C(=O)C2CCCN(C(=O)c3ccc4c(c3)OCO4)C2)cc1 (centres undefined) | 2.1 | -0.3 | 16.3* | -2.5 | -8.2 | 1.7
Cc1ccccc1-n1c(-c2ccncc2)n[nH]c1=S | x | x | x | -0.3 | -0.2 | x
COc1cccc(C(=O)Nc2ccc3c(c2)C(=O)N(C)[C@@H]2CC[C@@H](CC(=O)NCCCN4CCOCC4)O[C@H]2CO3)c1 | 6.9 | 1.2 | 0.6 | x | x | -7.7
N#Cc1ccc(CSc2nc(N)cc(N)n2)cc1 | 0.2 | 0.1 | 3.6 | -3.4 | 72.2* | 2.7
CCN(CC(=O)NCc1cccs1)C(=O)/C=C/c1cc(OC)ccc1OC | -6.4 | -2.7 | -7.1 | -0.4 | -1.9 | -5.7
O=C(O)CSc1cc(NS(=O)(=O)c2ccc(Br)cc2)c2ccccc2c1O | 10.1 | -3.1 | 0.7 | 42.3* | 13.4 | 4.0
COc1cccc(NC(=O)CCS(=O)(=O)c2cccs2)c1 | x | x | x | -1.5 | 72.0* | x
CCC(=O)N1C[C@@H]2[C@H](c3ccccc31)[C@@H](CO)N2C(=O)CC | 73.3* | -6.1 | 6.5 | x | x | 0.3
CN(C)CCCNC(=O)[C@H]1[C@H](CO)[C@H]2Cn3c(ccc(-c4ccc(F)cc4)c3=O)[C@@H]1N2C | x | -6.4 | -4.5 | x | x | x
O=C(C1=C[C@@H](c2ccccc2)C[C@@H](OCCCCO)O1)N1CCN(Cc2ccc3c(c2)OCO3)CC1 | -2.0 | 21.3*! | -1.2 | -1.6 | 2.7 | 0.7
CCc1nc2ccc(C(=O)N(CC)CCN(C)C)cn2c1N(C)C(=O)c1cccc(OC)c1 | 0.0 | 26.4* | x | x | x | -0.9
Cn1nnnc1SCC(=O)Nc1nn(-c2ccccc2)nc1C(N)=O | -1.5 | 8.7 | -2.9 | -0.2 | 55.4* | 3.0
CCSc1nc2c(c(=O)[nH]1)C(c1ccc(C)cc1)C1=C(CCCC1=O)N2 (centres undefined) | -2.6 | u | -5.6 | 0.0 | -2.9 | 3.7
Cc1cccc(NC(=O)c2cccc(S(=O)(=O)N(C)C3CCCCC3)c2)n1 | 0.4 | 20.9* | 13.7 | x | x | -5.9
CN(CCOc1ccccc1)C(=O)c1cc([N+](=O)[O-])ccc1N1CCOCC1 | 8.1 | 0.5 | 0.9 | -0.7 | 33.0* | 4.4
SMILES | S100A4 inh HTS | DENV2 CPE rescue | SIRT5 block | CAL PDZ FP-1 | CAL PDZ FP-2 | ERAP1 inh
Cc1noc(C)c1NC(=O)N[C@@H]1C=C[C@H](CC(=O)N2CCN(C)CC2)O[C@H]1CO | 6.5 | 14.2 | -3.6 | x | x | 3.4
C[C@@H]1CN([C@@H](C)CO)C(=O)c2cccc(NC(=O)C3CC3)c2O[C@@H]1CN(C)Cc1ccc(C(=O)Nc2ccccc2N)cc1 | -11.3 | -5.1 | 16.9* | x | x | 0.1
O=C(NCC[C@@H]1CC[C@@H](NC(=O)C2CCOCC2)[C@@H](CO)O1)Nc1ccc(Cl)cc1 | -4.7 | 37.6* | -1.3 | x | x | 3.8
COc1ccc(CN(C)C[C@@H]2OCCCC[C@@H](C)Oc3ccc(NS(=O)(=O)c4ccc(Cl)cc4)cc3C(=O)N([C@@H](C)CO)C[C@H]2C)cc1 | 17.9 | 34.1* | 6.5 | x | x | -3.0
O=C(NCCn1cc(CN2C(=O)COC[C@H]2c2ccccc2)nn1)Nc1ccccc1 | -5.8 | -1.7 | -4.7 | x | x | 0.4
CCC(=O)Nc1ccc2c(c1)OC[C@H](C)N(C(=O)c1ccccc1F)C[C@H](C)[C@@H](OC)CN(C)C2=O | 2.3 | 22.1* | -1.8 | x | x | 1.9
O=C(Cn1[nH]c(=O)c2ccccc2c1=O)OCC(=O)c1ccc(F)c(F)c1 | -12.5 | 2.6 | -3.0 | 0.6 | x | 1.0
COC(=O)c1c2oc(c1C(=O)OC)C(=O)N[C@@H](Cc1ccccc1)Cn1cc(nn1)CNC(=O)[C@@H](Cc1ccccc1)NC(=O)N[C@@H](CO)CC2 | 17.5 | -7.6 | -3.9 | x | x | -0.7
COc1ccc(NC(=O)Nc2cccc3c2O[C@H](CN(C)Cc2ccccc2)[C@H](C)CN([C@H](C)CO)C3=O)cc1 | -0.3 | 29.5* | 11.6 | x | x | -2.3
O=C1CC(N2CCN(S(=O)(=O)c3ccccc3F)CC2)C(=O)N1c1ccccc1Cl (centres undefined) | -3.1 | -7.3 | -1.8 | -1.0 | -1.6 | 0.3
C[C@H]1CN([C@@H](C)CO)C(=O)c2cc(NC(=O)Nc3ccccc3)ccc2O[C@@H]1CN(C)S(=O)(=O)c1ccccc1 | 1.0 | -6.9 | 0.7 | x | x | 0.2
O=C(C[C@@H]1CC[C@@H]2[C@H](COC[C@@H](O)CN2Cc2cccc(Cl)c2)O1)NCc1cccc(F)c1 | -3.6 | 3.0 | 3.1 | x | x | -0.6
CCSc1nnc(NC(=O)c2ccco2)s1 | x | x | x | -0.6 | 1.3 | x
